Reference: ChEMBL document CHEMBL1781928, “Thiazolylmethyl ortho-substituted phenyl glucoside library as novel C-aryl glucoside SGLT2 inhibitors” (Eur J Med Chem, 2011)

Molecular target: T1, Sodium/glucose cotransporter 2 (Homo sapiens, UniProt P31639)
T1 sequence (P31639 whole entry): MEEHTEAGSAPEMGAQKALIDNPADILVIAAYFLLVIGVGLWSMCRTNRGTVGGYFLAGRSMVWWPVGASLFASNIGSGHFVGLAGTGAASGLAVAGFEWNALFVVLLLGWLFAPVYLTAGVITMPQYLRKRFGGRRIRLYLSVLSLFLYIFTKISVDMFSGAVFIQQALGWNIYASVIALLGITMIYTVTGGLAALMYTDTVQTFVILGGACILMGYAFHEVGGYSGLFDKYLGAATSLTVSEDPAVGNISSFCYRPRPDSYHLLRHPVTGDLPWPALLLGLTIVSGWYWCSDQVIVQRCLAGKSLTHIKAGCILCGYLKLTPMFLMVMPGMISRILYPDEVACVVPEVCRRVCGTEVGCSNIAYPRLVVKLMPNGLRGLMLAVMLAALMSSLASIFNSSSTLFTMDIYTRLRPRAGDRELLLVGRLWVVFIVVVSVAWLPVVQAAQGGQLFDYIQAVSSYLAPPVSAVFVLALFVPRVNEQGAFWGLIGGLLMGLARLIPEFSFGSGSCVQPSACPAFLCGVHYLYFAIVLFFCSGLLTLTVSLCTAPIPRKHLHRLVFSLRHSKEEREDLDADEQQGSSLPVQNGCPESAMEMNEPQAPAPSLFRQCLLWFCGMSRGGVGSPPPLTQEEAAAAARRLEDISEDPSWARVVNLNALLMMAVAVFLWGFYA
Assay: Inhibition of human SGLT2 expressed in CHO cells assessed as [14C]-alpha-methyl-D-glucopyranoside uptake after 2 hrs by liquid scintillation counter
Assay type: cell-based
Summary of the method: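 hSGLT2 cDNA from adult kidney, stably transfected into CHO cells. They were pretreated 10 min at 37 °C in choline-chloride buffer (pH 7.4), then taken up 2 h at 37 °C in NaCl buffer with 1 mM unlabeled AMG plus ¹⁴C-AMG (8 uM) and inhibitor or DMSO. Two washes in buffer containing 10 mM AMG. IC₅₀ by nonlinear regression.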

Structure (SMILES) | IC50
OC[C@H]1O[C@@H](c2cc(Cc3ncc(-c4ccc(F)cc4)s3)c(Cl)cc2F)[C@H](O)[C@@H](O)[C@@H]1O | 27.4 nM
C#CCOc1cc(Cl)c(Cc2ncc(-c3ccco3)s2)cc1[C@@H]1O[C@H](CO)[C@@H](O)[C@H](O)[C@H]1O | 2.23 nM
CCOc1cc(Cl)c(Cc2ncc(-c3ccsc3)s2)cc1[C@@H]1O[C@H](CO)[C@@H](O)[C@H](O)[C@H]1O | 1.18 nM
C=CCCOc1cc(Cl)c(Cc2ncc(-c3ccco3)s2)cc1[C@@H]1O[C@H](CO)[C@@H](O)[C@H](O)[C@H]1O | 32.8 nM
OC[C@H]1O[C@@H](c2cc(Cc3ncc(-c4ccco4)s3)c(Cl)cc2Cl)[C@H](O)[C@@H](O)[C@@H]1O | 2.24 nM
COc1cc(Cl)c(Cc2ncc(-c3ccco3)s2)cc1[C@@H]1O[C@H](CO)[C@@H](O)[C@H](O)[C@H]1O | 2.15 nM
OCc1cc(Cl)c(Cc2ncc(-c3ccoc3)s2)cc1[C@@H]1O[C@H](CO)[C@@H](O)[C@H](O)[C@H]1O | 20.5 nM
CCCOc1cc(Cl)c(Cc2ncc(-c3ccco3)s2)cc1[C@@H]1O[C@H](CO)[C@@H](O)[C@H](O)[C@H]1O | 21.6 nM
CN(C)CCOc1cc(Cl)c(Cc2ncc(-c3ccco3)s2)cc1[C@@H]1O[C@H](CO)[C@@H](O)[C@H](O)[C@H]1O | 713 nM

More lines, now with the values ahead:

IC50 | Structure (SMILES)
10 nM | C=CCOCc1cc(Cl)c(Cc2ncc(-c3ccsc3)s2)cc1[C@@H]1O[C@H](CO)[C@@H](O)[C@H](O)[C@H]1O
38.7 nM | C=CCOCc1cc(Cl)c(Cc2ncc(-c3ccoc3)s2)cc1[C@@H]1O[C@H](CO)[C@@H](O)[C@H](O)[C@H]1O
2.23 nM | OCc1cc(Cl)c(Cc2ncc(-c3ccsc3)s2)cc1[C@@H]1O[C@H](CO)[C@@H](O)[C@H](O)[C@H]1O
17.5 nM | C=CCOCc1cc(Cl)c(Cc2ncc(-c3ccco3)s2)cc1[C@@H]1O[C@H](CO)[C@@H](O)[C@H](O)[C@H]1O
5.88 nM | OCc1cc(Cl)c(Cc2ncc(-c3cccs3)s2)cc1[C@@H]1O[C@H](CO)[C@@H](O)[C@H](O)[C@H]1O
5.81 nM | OCc1cc(Cl)c(Cc2ncc(-c3ccco3)s2)cc1[C@@H]1O[C@H](CO)[C@@H](O)[C@H](O)[C@H]1O
1.59 nM | COc1cc(Cl)c(Cc2ncc(-c3cccs3)s2)cc1[C@@H]1O[C@H](CO)[C@@H](O)[C@H](O)[C@H]1O
16.2 nM | C=CCOCc1cc(Cl)c(Cc2ncc(-c3cccs3)s2)cc1[C@@H]1O[C@H](CO)[C@@H](O)[C@H](O)[C@H]1O
